Measured values taken from ChEMBL document CHEMBL5058577, “EUbOPEN Chemogenomics Library 2 (Multiplex)” (2022).

Tested on: HEK-293T
Experiment: Multiplex assay against HEK293T
Assay type: toxicity, cell-based
Conditions: human
In short: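 Live cells were stained at seeding with Hoechst33342, BioTracker Green Microtubule Cytoskeleton Dye, MitoTracker Red and Annexin V Alexa Fluor 680, then imaged on a CQ1 microscope at 37°C and 5% CO2 after compound addition. CellPathfinder machine-learning gating split cells into Hoechst high-intensity objects or normal cells. Normal cells were split into healthy, pyknosed or fragmented nuclei, and pyknosed cells into mitotic or apoptotic. Tubulin, mitochondrial-mass and membrane-permeability phenotypes are per cents of healthy-nucleus cells.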

[1] = 12 h, 1 µM, compound concentration 1 uM, replicate 1
[2] = 12 h, 1 µM, compound concentration 1 uM, replicate 2
[3] = 12 h, 10 µM, compound concentration 10 uM, replicate 1
[4] = 12 h, 10 µM, compound concentration 10 uM, replicate 2
[5] = 24 h, 1 µM, compound concentration 1 uM, replicate 1
[6] = 24 h, 1 µM, compound concentration 1 uM, replicate 2
[7] = 24 h, 10 µM, compound concentration 10 uM, replicate 1
[8] = 24 h, 10 µM, compound concentration 10 uM, replicate 2
[9] = 48 h, 1 µM, compound concentration 1 uM, replicate 1
[10] = 48 h, 1 µM, compound concentration 1 uM, replicate 2
[11] = 48 h, 10 µM, compound concentration 10 uM, replicate 1
[12] = 48 h, 10 µM, compound concentration 10 uM, replicate 2

SMILES: CCNC1(C(N)=O)CCN(c2ncnc3c2nc(-c2ccccc2Cl)n3-c2ccc(Cl)cc2)CC1 [OTENABANT]
- Population Apoptotic (%) [1]: 51%
- Population Fragmented Nuclei (%) [1]: 8%
- Population Healthy Nuclei (%) [1]: 80%
- Population Hoechst High Intensity Objects (%) [1]: 10%
- Population Membrane Permeable-Phenotype (%) [1]: 0%
- Population Mitochondria Different-Phenotype (%) [1]: 48%
- Population Mitotic Cells (%) [1]: 48%
- Population Normal (%) [1]: 89%
- Population Pyknosed Nuclei (%) [1]: 10%
- Population Tubulin-Different-Phenotype (%) [1]: 52%
- Total Cell Count [1]: 401
- Population Apoptotic (%) [2]: 58%
- Population Healthy Nuclei (%) [2]: 76%
- Population Hoechst High Intensity Objects (%) [2]: 6%
- Population Mitochondria Different-Phenotype (%) [2]: 66%
- Population Mitotic Cells (%) [2]: 41%
- Population Normal (%) [2]: 93%
- Population Pyknosed Nuclei (%) [2]: 15%
- Population Tubulin-Different-Phenotype (%) [2]: 44%
- Total Cell Count [2]: 333
- Population Apoptotic (%) [3]: 46%
- Population Fragmented Nuclei (%) [3]: 3%
- Population Healthy Nuclei (%) [3]: 74%
- Population Hoechst High Intensity Objects (%) [3]: 16%
- Population Membrane Permeable-Phenotype (%) [3]: 0%
- Population Mitochondria Different-Phenotype (%) [3]: 82%
- Population Mitotic Cells (%) [3]: 53%
- Population Normal (%) [3]: 83%
- Population Pyknosed Nuclei (%) [3]: 22%
- Population Tubulin-Different-Phenotype (%) [3]: 50%
- Total Cell Count [3]: 381
- Population Apoptotic (%) [4]: 63%
- Population Fragmented Nuclei (%) [4]: 4%
- Population Healthy Nuclei (%) [4]: 67%
- Population Hoechst High Intensity Objects (%) [4]: 9%
- Population Mitochondria Different-Phenotype (%) [4]: 96%
- Population Mitotic Cells (%) [4]: 36%
- Population Normal (%) [4]: 90%
- Population Pyknosed Nuclei (%) [4]: 27%
- Population Tubulin-Different-Phenotype (%) [4]: 43%
- Total Cell Count [4]: 251
- Population Apoptotic (%) [5]: 49%
- Population Fragmented Nuclei (%) [5]: 8%
- Population Healthy Nuclei (%) [5]: 80%
- Population Hoechst High Intensity Objects (%) [5]: 5%
- Population Membrane Permeable-Phenotype (%) [5]: 0%
- Population Mitochondria Different-Phenotype (%) [5]: 43%
- Population Mitotic Cells (%) [5]: 50%
- Population Normal (%) [5]: 94%
- Population Pyknosed Nuclei (%) [5]: 11%
- Population Tubulin-Different-Phenotype (%) [5]: 44%
- Total Cell Count [5]: 474
- Population Apoptotic (%) [6]: 40%
- Population Fragmented Nuclei (%) [6]: 12%
- Population Healthy Nuclei (%) [6]: 75%
- Population Mitochondria Different-Phenotype (%) [6]: 47%
- Population Mitotic Cells (%) [6]: 59%
- Population Tubulin-Different-Phenotype (%) [6]: 41%
- Total Cell Count [6]: 442
- Population Apoptotic (%) [7]: 40%
- Population Fragmented Nuclei (%) [7]: 8%
- Population Healthy Nuclei (%) [7]: 71%
- Population Hoechst High Intensity Objects (%) [7]: 17%
- Population Membrane Permeable-Phenotype (%) [7]: 1%
- Population Mitochondria Different-Phenotype (%) [7]: 79%
- Population Mitotic Cells (%) [7]: 59%
- Population Normal (%) [7]: 82%
- Population Pyknosed Nuclei (%) [7]: 19%
- Population Tubulin-Different-Phenotype (%) [7]: 56%
- Total Cell Count [7]: 452
- Population Apoptotic (%) [8]: 64%
- Population Fragmented Nuclei (%) [8]: 6%
- Population Healthy Nuclei (%) [8]: 77%
- Population Hoechst High Intensity Objects (%) [8]: 13%
- Population Membrane Permeable-Phenotype (%) [8]: 0%
- Population Mitochondria Different-Phenotype (%) [8]: 95%
- Population Mitotic Cells (%) [8]: 35%
- Population Normal (%) [8]: 86%
- Population Pyknosed Nuclei (%) [8]: 15%
- Population Tubulin-Different-Phenotype (%) [8]: 53%
- Total Cell Count [8]: 283
- Population Apoptotic (%) [9]: 34%
- Population Fragmented Nuclei (%) [9]: 12%
- Population Healthy Nuclei (%) [9]: 78%
- Population Hoechst High Intensity Objects (%) [9]: 4%
- Population Membrane Permeable-Phenotype (%) [9]: 1%
- Population Mitochondria Different-Phenotype (%) [9]: 29%
- Population Mitotic Cells (%) [9]: 65%
- Population Normal (%) [9]: 95%
- Population Pyknosed Nuclei (%) [9]: 9%
- Population Tubulin-Different-Phenotype (%) [9]: 30%
- Total Cell Count [9]: 766
- Population Apoptotic (%) [10]: 32%
- Population Fragmented Nuclei (%) [10]: 8%
- Population Healthy Nuclei (%) [10]: 82%
- Population Membrane Permeable-Phenotype (%) [10]: 0%
- Population Mitochondria Different-Phenotype (%) [10]: 30%
- Population Mitotic Cells (%) [10]: 68%
- Population Pyknosed Nuclei (%) [10]: 8%
- Total Cell Count [10]: 604
- Population Apoptotic (%) [11]: 52%
- Population Fragmented Nuclei (%) [11]: 13%
- Population Healthy Nuclei (%) [11]: 71%
- Population Hoechst High Intensity Objects (%) [11]: 16%
- Population Membrane Permeable-Phenotype (%) [11]: 2%
- Population Mitochondria Different-Phenotype (%) [11]: 78%
- Population Mitotic Cells (%) [11]: 47%
- Population Normal (%) [11]: 83%
- Population Pyknosed Nuclei (%) [11]: 15%
- Population Tubulin-Different-Phenotype (%) [11]: 66%
- Total Cell Count [11]: 560
- Population Apoptotic (%) [12]: 70%
- Population Fragmented Nuclei (%) [12]: 10%
- Population Healthy Nuclei (%) [12]: 77%
- Population Hoechst High Intensity Objects (%) [12]: 14%
- Population Membrane Permeable-Phenotype (%) [12]: 0%
- Population Mitochondria Different-Phenotype (%) [12]: 89%
- Population Mitotic Cells (%) [12]: 29%
- Population Normal (%) [12]: 85%
- Population Pyknosed Nuclei (%) [12]: 12%
- Population Tubulin-Different-Phenotype (%) [12]: 57%
- Total Cell Count [12]: 325
